Measurements published in ChEMBL document CHEMBL1132831, “Synthesis and characterization of a potent and selective protein tyrosine phosphatase inhibitor, 2” (Bioorg Med Chem Lett, 2000).
pIC50: −log10 of the molar value.

Target: T1, Receptor-type tyrosine-protein phosphatase C (Homo sapiens, UniProt P08575)
T1 sequence (P08575 whole entry): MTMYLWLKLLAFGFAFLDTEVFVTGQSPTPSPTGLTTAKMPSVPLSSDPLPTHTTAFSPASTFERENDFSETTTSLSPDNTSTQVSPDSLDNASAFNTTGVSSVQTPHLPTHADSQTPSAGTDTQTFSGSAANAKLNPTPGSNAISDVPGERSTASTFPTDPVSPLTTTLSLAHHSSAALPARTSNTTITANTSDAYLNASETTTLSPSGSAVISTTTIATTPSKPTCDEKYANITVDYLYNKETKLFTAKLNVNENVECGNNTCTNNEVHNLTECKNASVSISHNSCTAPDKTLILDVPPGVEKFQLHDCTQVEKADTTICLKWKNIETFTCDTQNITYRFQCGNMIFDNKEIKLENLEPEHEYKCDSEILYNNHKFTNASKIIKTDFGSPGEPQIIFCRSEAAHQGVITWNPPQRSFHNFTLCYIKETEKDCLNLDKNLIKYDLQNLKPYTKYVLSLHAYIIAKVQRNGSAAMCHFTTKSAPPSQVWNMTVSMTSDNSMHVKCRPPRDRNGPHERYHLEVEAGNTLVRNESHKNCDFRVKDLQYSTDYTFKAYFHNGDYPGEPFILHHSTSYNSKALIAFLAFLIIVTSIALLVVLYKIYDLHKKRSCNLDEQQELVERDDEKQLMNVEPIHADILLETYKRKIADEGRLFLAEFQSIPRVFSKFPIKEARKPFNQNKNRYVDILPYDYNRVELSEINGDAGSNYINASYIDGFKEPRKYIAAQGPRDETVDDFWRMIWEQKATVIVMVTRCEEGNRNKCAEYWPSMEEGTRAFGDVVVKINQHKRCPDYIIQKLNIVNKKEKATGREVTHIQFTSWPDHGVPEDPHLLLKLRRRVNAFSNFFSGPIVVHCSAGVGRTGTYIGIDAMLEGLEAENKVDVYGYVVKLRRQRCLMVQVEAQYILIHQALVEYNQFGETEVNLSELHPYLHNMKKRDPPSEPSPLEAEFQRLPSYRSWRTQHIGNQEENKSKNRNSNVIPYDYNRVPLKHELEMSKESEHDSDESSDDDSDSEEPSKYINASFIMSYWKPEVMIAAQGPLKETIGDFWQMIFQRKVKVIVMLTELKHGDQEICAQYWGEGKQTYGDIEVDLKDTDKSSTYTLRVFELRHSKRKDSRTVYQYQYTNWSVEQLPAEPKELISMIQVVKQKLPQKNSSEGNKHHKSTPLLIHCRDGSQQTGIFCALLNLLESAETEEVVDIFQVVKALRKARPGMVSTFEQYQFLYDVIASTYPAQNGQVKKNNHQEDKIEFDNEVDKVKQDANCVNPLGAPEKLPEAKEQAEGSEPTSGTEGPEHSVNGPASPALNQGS
Test: The compound was evaluated for its inhibitory activity towards Protein tyrosine phosphatase of CD45
How it was run: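 Commercial enzyme with 1 mM p-nitrophenyl phosphate in 25 mM MOPS pH 6.5, 5 mM EDTA, 1 mM dithiothreitol. Compound was tested at various concentrations from 30 nM, with a 30 min incubation at 37 °C. The reaction was stopped with 1 N NaOH and read at 405 nm. IC50 was obtained by nonlinear regression curve fitting.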

Row | Molecule | pIC50
1 | Cc1ccnc(C[S+]([O-])c2nc3ccc(OC(C)C)cc3[nH]2)c1 (configuration not stated) | 3.42
2 | CSc1ccnc(CSc2nc3ccc(OC(C)C)cc3[nH]2)c1 | < 3.00
3 | CC(C)Oc1ccc2[nH]c([S+]([O-])Cc3ccccn3)nc2c1 (configuration not stated) | 3.92

Second part, the molecule after the results:

Row | pIC50 | Molecule
4 | 4.09 | CSc1ccnc(C[S+]([O-])c2nc3ccc(OC4CCCCC4)cc3[nH]2)c1 (configuration not stated)
5 | 6.55 | CSc1ccnc(C[S+]([O-])c2nc3cc(OC(C)C)ccc3[nH]2)c1 (configuration not stated)

Test system: not listed separately
Test: The compound was evaluated for its inhibitory effect of dual specificity phosphatases of VHR
How it was run: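 Bacterially expressed GST-VHR fusion protein with 1 mM p-nitrophenyl phosphate in 25 mM MOPS pH 6.5, 5 mM EDTA, 1 mM dithiothreitol. Compound was present at various concentrations from 30 nM during 30 min at 37 °C. NaOH was then added and absorbance read at 405 nm. IC50 was derived by nonlinear regression.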

Row | pIC50 | Molecule
6 | 3.98 | VANADATE
7 | 4.30 | CSc1ccnc(C[S+]([O-])c2nc3cc(OC(C)C)ccc3[nH]2)c1 (configuration not stated)
